The text below walks through data of ChEMBL document CHEMBL5030567, “Macrocyclic Inhibitors of HGF-Activating Serine Proteases Overcome Resistance to Receptor Tyrosine Kinase Inhibitors and Block Lung Cancer Progression” (J Med Chem, 2021).

A short description of series [1]: Stability in mouse plasma assessed as half life. It counts as ADME, cell-free.
A short description of series [2]: Stability in human plasma assessed as half life. Type of series: ADME, cell-free.
Series [3] has as its target Coagulation factor X (Homo sapiens, UniProt P00742). Briefly: Inhibition of recombinant C-terminal 10His-tagged human coagulation factor 10a (Leu24 to Lys488 residues) expressed in baculovirus infected Sf9 insect cells using Bz-Ile-Glu-Gly-Arg-pNA as substrate preincubated for 30 mins followed by substrate addition by chromogenic assay.
Series [4] deals with Serine protease hepsin (Homo sapiens, UniProt P05981). Description: Inhibition of recombinant human C-terminal 10-His tagged hepsin (Arg45 to Leu417) expressed in mouse myeloma cells using Boc-QAR-AMC as substrate preincubated for 30 mins followed by substrate addition by fluorescence based assay. It counts as single protein. The method, boiled down:
(§1)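 Inhibitor in 11-point serial dilution (0-20 µM final, 2% DMSO) pre-incubated 30 min at room temperature with enzyme in TNC buffer (25 mM Tris, 150 mM NaCl, 5 mM CaCl2, 0.01% Triton X-100, pH 8). […] Hepsin activated beforehand 24 h at 37°C. Fluorescence ex 380/em 460 nm kinetic; four-parameter fit of velocities; mean of three experiments.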

The target in series [5] is T1, Suppressor of tumorigenicity 14 protein (Homo sapiens, UniProt Q9Y5Y6).
T1 sequence (Q9Y5Y6 whole entry): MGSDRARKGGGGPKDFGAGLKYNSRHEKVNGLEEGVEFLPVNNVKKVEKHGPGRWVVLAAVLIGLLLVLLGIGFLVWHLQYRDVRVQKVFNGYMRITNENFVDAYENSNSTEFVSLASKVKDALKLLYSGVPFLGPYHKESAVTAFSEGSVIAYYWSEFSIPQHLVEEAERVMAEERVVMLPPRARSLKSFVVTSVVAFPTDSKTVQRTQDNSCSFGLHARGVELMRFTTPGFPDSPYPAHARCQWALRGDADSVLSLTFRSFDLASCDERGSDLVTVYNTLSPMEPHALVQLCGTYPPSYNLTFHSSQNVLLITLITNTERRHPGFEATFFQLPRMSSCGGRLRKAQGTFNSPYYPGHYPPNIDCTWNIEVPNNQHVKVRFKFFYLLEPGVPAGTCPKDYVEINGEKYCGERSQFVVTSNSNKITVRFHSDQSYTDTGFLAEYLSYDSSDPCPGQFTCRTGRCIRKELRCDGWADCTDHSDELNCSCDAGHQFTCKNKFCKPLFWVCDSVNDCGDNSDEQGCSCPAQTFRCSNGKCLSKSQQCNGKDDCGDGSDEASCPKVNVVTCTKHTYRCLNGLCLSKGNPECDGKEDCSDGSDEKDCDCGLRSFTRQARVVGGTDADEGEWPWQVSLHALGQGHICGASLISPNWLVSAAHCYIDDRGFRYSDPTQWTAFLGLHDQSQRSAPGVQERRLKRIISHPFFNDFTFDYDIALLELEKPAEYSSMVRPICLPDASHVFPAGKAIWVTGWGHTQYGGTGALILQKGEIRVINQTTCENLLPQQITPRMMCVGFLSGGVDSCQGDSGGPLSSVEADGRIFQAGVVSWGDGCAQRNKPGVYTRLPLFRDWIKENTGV
Briefly: Inhibition of recombinant human N-terminal met-His6-tagged matriptase catalytic domain (Gly596 to Val855 residues) expressed in Escherichia coli using Boc-QAR-AMC as substrate preincubated for 30 mins followed by substrate addition by fluorescence based assay. The procedure, abridged:
as §1

Series [6] addresses T2, Hepatocyte growth factor activator serine protease (Homo sapiens, UniProt Q04756).
T2 sequence (Q04756 whole entry): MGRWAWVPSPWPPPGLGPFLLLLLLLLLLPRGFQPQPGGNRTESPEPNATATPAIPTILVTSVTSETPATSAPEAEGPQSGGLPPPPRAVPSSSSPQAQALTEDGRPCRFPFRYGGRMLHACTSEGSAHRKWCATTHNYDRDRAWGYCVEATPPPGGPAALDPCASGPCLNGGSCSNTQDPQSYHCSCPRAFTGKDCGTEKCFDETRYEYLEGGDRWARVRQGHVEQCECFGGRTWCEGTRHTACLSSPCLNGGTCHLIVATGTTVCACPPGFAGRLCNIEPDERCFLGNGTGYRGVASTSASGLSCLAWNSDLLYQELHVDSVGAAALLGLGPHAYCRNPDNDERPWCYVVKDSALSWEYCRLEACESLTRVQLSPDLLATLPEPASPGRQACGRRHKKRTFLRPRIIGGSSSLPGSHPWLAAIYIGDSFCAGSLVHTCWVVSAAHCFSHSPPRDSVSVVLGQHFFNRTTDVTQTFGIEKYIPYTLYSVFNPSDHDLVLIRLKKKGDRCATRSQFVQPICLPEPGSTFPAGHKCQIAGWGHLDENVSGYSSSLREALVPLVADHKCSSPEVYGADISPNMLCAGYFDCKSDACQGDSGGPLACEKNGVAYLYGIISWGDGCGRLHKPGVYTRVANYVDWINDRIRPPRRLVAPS
Description: Inhibition of recombinant human HGFA serine protease domain using Boc-QLR-AMC as substrate preincubated for 30 mins followed by substrate addition by fluorescence based assay. The method, boiled down:
as §1

Series [7] deals with NCI-H596. Description: Antitumor activity against human NCI-H596 cells xenografted in hHGF knock in NSG mouse assessed as tumor growth inhibition at 40 mg/kg, po administered daily for 25 days. It counts as functional, organism-based. The conditions noted are these: time 25.0 day. The method, boiled down:
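Prevention design in female hHGF-KI NSG mice injected with ten million H596 cells. Oral dosing at 40 mg/kg daily began immediately after injection and ran for 25 days. Tumor growth tracked, n=3-5 per group, Dunnett's test versus control.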

Series [8] deals with NCI-H596. Briefly: Inhibition of pro-HGF stimulated cell growth in human H596 cells at 500 nM by ELISA. It counts as functional, cell-based.
The subject of series [9] is EBC-1. Description: Cytotoxicity against human EBC-1 cells assessed as reduction in cell viability preincubated with pro-HGF for 24 hrs followed by compound addition and measured after 48 hrs by CellTiter-Glo assay. Type of series: functional, cell-based.
Series [10] has as its system NCI-H596. Briefly: Antitumor activity against human NCI-H596 cells xenografted in hHGF knock in NSG mouse assessed as tumor growth inhibition at 40 mg/kg, po administered daily for 14 to 16 days. Type of series: functional, organism-based. The settings on record: time 14-16 day. The procedure, abridged:
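Female hHGF-KI NSG mice given 2 million H596 cells, or males given 0.5 million. Dosing started at tumor volume ~40 or ~350 mm3. Daily oral dosing at 40 mg/kg for 16 or 14 days. Tumor growth compared with control-treated mice by ANOVA with Dunnett's test, n=3-6 per group.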

The nature of series [11]: Half life in mouse plasma at 20 mg/kg, ip. The settings on record: for t1/2: in vivo, 20 mg/kg. Type of series: ADME, organism-based.
Series [12] concerns the target Prothrombin (Homo sapiens, UniProt P00734). Description: Inhibition of recombinant thrombin (unknown origin) using D-Phe-Pip-Arg-pNA as substrate preincubated for 30 mins followed by substrate addition by chromogenic assay.
Series [13] is described as follows: Plasma protein binding in mouse assessed as unbound fraction. Type of series: ADME, cell-free.
Series [14] relates to NCI-H596. Briefly: Inhibition of pro-HGF stimulated cell growth in human H596 cells at […] by ELISA. It counts as functional, cell-based. The conditions noted are these: dose 33.3 µM.
Series [15] has as its system HCC827. Description: Cytotoxicity against human HCC827 cells assessed as reduction in cell viability at 20 nM after 72 hrs in presence of pro-HGF by crystal violet staining based assay. It counts as functional. The procedure, abridged: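 HCC827 cells treated with gefitinib (20 nM) with or without pro-HGF (100 ng/ml) and with compound (0.1-1 µM). Viability by crystal violet staining after 72 h. Means±S.E.M., n=3-5; one-way ANOVA with Dunnett's test versus gefitinib plus pro-HGF.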

The source made the active and inactive calls. The calls are words filed in the database; no cut-off is given here.

For the compound `CC(=O)N[C@H]1CC(=O)NCCCC[C@@H](C(=O)N[C@@H](CCCNC(=N)N)C(=O)c2nc3ccccc3s2)NC(=O)[C@H](CCC(N)=O)NC1=O`, the t1/2 in series [1] and in [2] was over 4.818 h throughout. Further, in [3], the half-inhibitory concentration (IC50) was over 20 µM.

On to `CC(=O)N[C@H]1CC(=O)NCCCC[C@@H](C(=O)N[C@@H](CCCNC(=N)N)C(=O)c2nc3ccccc3s2)NC(=O)CNC1=O`, for which the t1/2 in [1] and in series [2] was over 4.818 h each time.

`CC(=O)N[C@H]1CC(=O)NCCCC[C@@H](C(=O)N[C@@H](CCCNC(=N)N)C(=O)c2nc3ccccc3s2)NC(=O)[C@H]([C@@H](C)O)NC1=O`: the t1/2 was found to be 3.21 h in series [1] and 4.142 h in [2]. The IC50 in series [4] worked out at 0.0058 µM; in [5], 0.0037 µM; in [3] it was 13.3 µM; in series [6], 11.8 µM.

Turning to `CC(=O)N[C@H]1CC(=O)NCCCC[C@@H](C(=O)N[C@@H](CCCNC(=N)N)C(=O)c2nc3ccccc3s2)NC(=O)[C@H](CC(N)=O)NC1=O`, the t1/2 in series [1] and in [2] was over 4.818 h in each case.

For the compound `CC(=O)N[C@H]1CC(=O)NCCCC[C@@H](C(=O)N[C@@H](CCCNC(=N)N)C(=O)c2nc3ccccc3s2)NC(=O)[C@H](Cc2ccc(O)cc2)NC1=O`, the t1/2 is 4.613 h in [1] and over 4.818 h in series [2]. For the same compound, the half-inhibitory concentration (IC50) in [6] is over 20 µM.

`Cn1cc(-c2ccc3nnc(C(F)(F)c4ccc5ncccc5c4)n3n2)cn1`: the outcome in series [7] and in [10] was Active. Besides, in series [8], the inhibition entry is “Active”. Moreover, the outcome in series [9] was inactive.

For `CC(=O)N[C@H]1CC(=O)NCCCC[C@@H](C(=O)N[C@@H](CCCNC(=N)N)C(=O)c2nccs2)NC(=O)[C@H](CC(C)C)NC1=O`, the t1/2 in series [1] and in series [2] was over 4.818 h each time. In series [6], the concentration for half-maximal inhibition (IC50) was over 20 µM.

In turn, `CC(=O)N[C@H]1CC(=O)N(C)CCCC[C@@H](C(=O)N[C@@H](CCCNC(=N)N)C(=O)c2nc3ccccc3s2)NC(=O)[C@H](CC(C)C)NC1=O` had a half-life in series [11] (plasma) of 0.553 h. Besides, the t1/2 in [1] and in [2] was over 4.82 h throughout. Moreover, the IC50 in series [6] stood at 12 µM.

Turning to `CC(=O)N[C@H]1CCCCNC(=O)C[C@@H](C(=O)N[C@@H](CCCNC(=N)N)C(=O)c2nc3ccccc3s2)NC(=O)[C@H](CC(C)C)NC1=O`, the half-maximal inhibitory concentration (IC50) in [12] is over 20 µM; in series [5] it was 0.02 µM; in series [6], over 20 µM. Also, the values for the t1/2 in series [1] and in [2] were 2.97 h and over 4.82 h, respectively. The fraction unbound in series [13] was 0.853.

As for `CC(=O)N[C@H]1CCCCNC(=O)CC[C@@H](C(=O)N[C@@H](CCCNC(=N)N)C(=O)c2nc3ccccc3s2)NC(=O)[C@H](CC(C)C)NC1=O`, the t1/2 in [11] was 0.71 h; in series [1] it was 4.57 h; in [2], over 4.82 h. For the same compound, the IC50 in [12] was over 20 µM. For the same compound, in series [13], the fraction unbound came to 0.184.

In the case of `N=C(N)Nc1ccc(C(=O)Oc2ccc3cc(C(=N)N)ccc3c2)cc1`, the inhibition result in series [14] was “Active”.

Turning to `CC(=O)N[C@H]1CC(=O)NCCCC[C@@H](C(=O)N[C@@H](CCCNC(=N)N)C(=O)c2nc3ccccc3s2)NC(=O)[C@H](C(C)C)NC1=O`, the t1/2 in [1] and in series [2] was over 4.818 h throughout.

`CC(=O)N[C@H]1CC(=O)NCCCC[C@@H](C(=O)N[C@@H](CCCNC(=N)N)C(=O)c2nc3ccccc3s2)NC(=O)[C@H](C)NC1=O`: the t1/2 in series [1] stood at 4.353 h; in [2] it was 3.602 h. The IC50 in [3] is over 20 µM.

In the case of `CC(=O)N[C@H]1CCCCNC(=O)CC[C@@H](C(=O)N[C@@H](CCCNC(=N)N)C(=O)c2nc3ccccc3s2)NC(=O)[C@H](CCCNC(=N)N)NC1=O`, the IC50 is over 20 µM in series [12] and 0.155 µM in series [3]. In addition, the t1/2 in series [1] was 2.6 h; in series [2], 2.52 h. Besides, the free fraction (fraction unbound) in series [13] came out at 0.259.

`CSCC[C@@H]1NC(=O)[C@@H](NC(C)=O)CC(=O)NCCCC[C@@H](C(=O)N[C@@H](CCCNC(=N)N)C(=O)c2nc3ccccc3s2)NC1=O`: the t1/2 in series [1] and in series [2] was over 4.818 h each time.

Regarding `COc1cc2ncnc(Nc3ccc(F)c(Cl)c3)c2cc1OCCCN1CCOCC1`, in series [15], the result was inactive.

Turning to `CC(=O)N[C@H]1CC(=O)NCCCC[C@@H](C(=O)N[C@@H](CCCNC(=N)N)C(=O)c2nc3ccccc3s2)NC(=O)[C@H](Cc2ccccc2)NC1=O`, the t1/2 in series [11] is 1.61 h; in series [1], over 4.818 h; in [2], over 4.818 h. Also, the IC50 in series [4] was 0.017 µM.
